Assay results as given in PMC3667667 (Clinical pharmacology and therapeutics, 2012).
Values joined by “and” are separate entries in the source; they are usually repeats but may differ in a detail not shown here. Identical values can stand only once.

What was measured:
CYP3A4 [1] = conditions: humans, long-term treatment; ref 36 (Mouly); cited from earlier work
[2] = test system: hepatic bilirubin metabolism; experiment: Total bilirubin levels; assay type: in vivo, human
ABCB1 [3] = experiment: CAR target gene expression in PBMCs treated in vitro; assay type: cell-based, human; conditions: PBMCs of drug-naive individuals, 10 μmol/l, 48 h
ABCC2 = conditions: in vivo; ref 32 (Burhenne et al.); cited from earlier work
CYP3A = conditions: rats, long-term treatment; cited from earlier work
ABCB1 [4] = conditions: human intestinal cell line from colon adenocarcinoma; cited from earlier work
[5] = test system: CAR variant containing the APYLT insertion; conditions: in vitro; ref 43 (Chen et al.); cited from earlier work
CYP2B6 [6] = experiment: Gene expression in PBMCs isolated from treated healthy individuals; assay type: in vivo, human; conditions: single dose vs steady state; P = 0.036
[7] = Pharmacokinetics of efavirenz in healthy subjects; conditions: male, human, in vivo
CYP2B6 [8] = experiment: CAR target gene expression in PBMCs treated in vitro; assay type: cell-based, human; conditions: PBMCs of drug-naive individuals, 10 μmol/l, 48 h
CYP3A4 [9] = conditions: humans, long-term treatment; ref 36 (Mouly); cited from earlier work; remark: listed apart in the source
ABCB1 [10] = conditions: in vivo; ref 32 (Burhenne et al.); cited from earlier work
UGT1A1 = experiment: CAR target gene expression in PBMCs treated in vitro; assay type: cell-based, human; conditions: PBMCs of drug-naive individuals, 10 μmol/l, 48 h
CYP3A4 activity = experiment: Plasma 4β-hydroxycholesterol, marker of CYP3A4 activity; assay type: in vivo, human
full-length CAR (CAR1) = conditions: in vitro; ref 43 (Chen et al.); cited from earlier work
ABCB1 (P-gp) = conditions: humans, long-term treatment; ref 36 (Mouly); cited from earlier work
ABCB1 [11] = conditions: rats, everted gut sacs, long-term treatment; cited from earlier work
ABCB1 [12] = conditions: cited from earlier work
CYP2B6 [13] = experiment: CYP2B6 mRNA induction in primary human hepatocytes; assay type: cell-based; conditions: freshly isolated human hepatocytes, efavirenz 1 μmol/l, vs DMSO control
CAR target genes = experiment: Gene expression in PBMCs after multiple doses of ezetimibe; assay type: in vivo, human; conditions: multiple doses of ezetimibe 10 mg, treatment period B
Outline: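 PBMCs from 12 healthy male Caucasian volunteers aged 20–36 y, with the drug given after a fast of at least 10 h. EDTA blood (5 ml) drawn in the first 3 h of the pharmacokinetic day; spun 1,500g, 4 °C, 15 min; buffy coats pooled per subject, diluted in ice-cold PBS, Lymphoprep 700g, 30 min, room temperature. 1,500 ng total RNA reverse-transcribed; TaqMan real-time PCR for CYP2B6, UGT1A1, ABCB1, ABCC1, normalized to 18S-rRNA.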

ABCB1 [14] = conditions: ref 28 (Manceau et al.); cited from earlier work

SMILES: O=C1Nc2ccc(Cl)cc2[C@@](C#CC2CC2)(C(F)(F)F)O1 [efavirenz]
- CYP3A4-mediated metabolism (erythromycin breath test) (CYP3A4 [1]): induction
- Total bilirubin levels after treatment ([2]; long-term efavirenz, mean ± SD, before treatment 9.82 ± 3.86, P = 0.023): 6.34 ± 2.48 mg/dL
- ABCB1 mRNA induction in PBMCs in vitro (ABCB1 [3]): significant induction
- ABCC2 expression in PBMCs (ABCC2): no significant induction
- Hepatic CYP3A-mediated midazolam metabolism (CYP3A): induce
- ABCB1 expression and function in LS180 cells (ABCB1 [4]): increased expression and function
- Trans-activating activity toward CAR variant containing the APYLT insertion [5]: negligible activity
- Pearson r, increase in CYP2B6 expression in PBMCs vs reduction in efavirenz AUC (CYP2B6 [6]): 0.61 and 0.608
- CLR gluc (renal clearance) [7]: 0.050 ± 0.054 mL/min
- C max ([7]; 400 mg): 622 ± 244 ng/mL
- CL renal ([7]; 400 mg): 0.062 ± 0.031 mL/min
- AUC(0-t) ([7]; 400 mg, AUC0–24 h): 6710 ± 2340 ng·h/mL
- AUC(0-t) ([7]; 400 mg, AUC0–120 h): 17000 ± 6390 ng·h/mL
- Tmax ([7]; 400 mg, T max): 2.4 ± 1.9 h
- Tmax ([7]; Tmax): 2 to 3 h
- CYP2B6 mRNA induction in PBMCs in vitro (CYP2B6 [8]): significant induction
- Intestinal CYP3A4 expression levels (CYP3A4 [9]): no impact
- ABCB1 expression in PBMCs (ABCB1 [10]): no significant induction
- UGT1A1 mRNA induction in PBMCs in vitro (UGT1A1): significant induction
- Pearson r, change in efavirenz AUC vs change in 4β-hydroxycholesterol levels (CYP3A4 activity; single dose vs steady state, P = 0.052): −0.572
- 4β-hydroxycholesterol/cholesterol ratio (CYP3A4 activity; study days 25 and 30, multiple doses of efavirenz): significant induction
- Trans-activating activity toward full-length CAR (CAR1) (full-length CAR (CAR1)): high trans-activating activity
- Intestinal ABCB1 (P-gp) expression levels (ABCB1 (P-gp)): no impact
- ABCB1-mediated intestinal efflux of rhodamine 123 (ABCB1 [11]): without affecting
- ABCB1 induction in PBMCs in vitro (ABCB1 [12]): induction
- CYP2B6 expression in primary human hepatocytes (CYP2B6 [13]): significantly increased

SMILES: O=C1[C@H](CC[C@H](O)c2ccc(F)cc2)[C@@H](c2ccc(O)cc2)N1c1ccc(F)cc1 [ezetimibe]
- Impact on total bilirubin levels ([2]; multiple doses of ezetimibe, study days 15 and 17): No such impact
- Impact on target gene expression in PBMCs (CAR target genes): did not observe an impact

SMILES: CCC1(c2ccccc2)C(=O)NC(=O)NC1=O [phenobarbital]
- ABCB1 induction after treatment of cells (ABCB1 [14]): no induction

SMILES: CO[C@H]1/C=C/O[C@@]2(C)Oc3c(C)c(O)c4c(O)c(c(/C=N/N5CCN(C)CC5)c(O)c4c3C2=O)NC(=O)/C(C)=C\C=C\[C@H](C)[C@H](O)[C@@H](C)[C@@H](O)[C@@H](C)[C@H](OC(C)=O)[C@@H]1C [rifampin]
- ABCB1 induction after treatment of cells (ABCB1 [14]): no induction
